# Published values collected from several papers.
# Protocols differ between the studies behind these lines.
# CDK8: Cyclin-dependent kinase 8 (CDK8, Homo sapiens, UniProt P49336)
# CDK8 with cyclin C: Cyclin-dependent kinase 8, with cyclin C (CDK8, Homo sapiens, UniProt P49336)
Structure (SMILES),target,assay,setting,measurement,result
CS(=O)(=O)N1CCCC(NC(=O)[C@H](CCC2CCCCC2)NC(=O)c2ccc(CNC(=O)c3cnc4ccccn34)cc2)C1 (some centres unmarked),CDK8,"cell-free assay, competition with immobilised ligand",0.1 µM,remaining binding,42%
CC(C)(C)c1nc(-c2cccc(NS(=O)(=O)c3c(F)cccc3F)c2F)c(-c2ccnc(N)n2)s1,CDK8 with cyclin C,"enzyme activity, inhibitor, radiometric",1 µM,remaining activity,109%
CN1CCN(C(=O)c2ccc3cc(CCNc4ccnc5ccc(C#N)cc45)ccc3c2)CC1,CDK8 with cyclin C,"binding, TR-FRET",,kon,878000 M⁻¹ s⁻¹
Cc1c(NC(=O)c2cc(C(N)=O)nc3cc(F)ccc23)c(C(F)(F)F)nn1Cc1ccc(C(C)(C)C)cc1,CDK8,"cell-free assay, competition with immobilised ligand",1 µM,remaining binding,100%
CCOc1cc(-c2nncn2C)ccc1Nc1ncc2cc(C)nc(NCC(C)(C)C)c2n1,CDK8 with cyclin C,"cell-free assay, TR-FRET",1 µM,inhibition,≤ 15%
Cn1c2c(c3ccc(Cl)c(Cl)c31)C(C#N)C1(CCCCC1)NC2=O (racemic),CDK8,"thermal stability, DSF",10 µM,ΔTm,0.4 °C
Nc1ncnc2occ(-c3ccc(NC(=O)Nc4cc(C(F)(F)F)ccc4F)cc3)c12,CDK8,"cell-free assay, inhibitor",20 µM,remaining signal,2%
O=C(N1CCS(=O)(=O)CC1)N1C[C@H](c2ccc(OC(F)(F)F)cc2)C[C@H](c2nc(C3CC3)no2)C1,CDK8,"cell-free assay, competition with immobilised ligand",1 µM,remaining binding,100%
Cn1c2c(Cl)c(Cl)ccc2c2cn[nH]c(=O)c21,CDK8,"thermal stability, DSF",10 µM,ΔTm,1 °C
O=C(Nc1cnn(-c2csc(C(=O)NC3COC3)c2)c1)Nc1ccccc1Cl,CDK8 with cyclin C,"enzyme activity, inhibitor",5 µM,remaining activity,101%
Cn1c2c(c3ccccc31)C(C#N)C(C)(C)NC2=O (centres unmarked),CDK8,"thermal stability, DSF",10 µM,ΔTm,0.8 °C
Cc1ccc(C(=O)Nc2ccc(CN3CCN(C)CC3)c(C(F)(F)F)c2)cc1C#Cc1cnc2cccnn12,CDK8,"enzyme activity, inhibitor",23.5 nM,remaining activity,9.5%
C[C@H](c1ccnc(Nc2nc3ccc(-c4cc(N(C)C)ncn4)cc3[nH]2)c1)N1CCN(C(=O)CC(F)(F)F)CC1,CDK8,"cell-free assay, competition with immobilised ligand",0.1 µM,remaining binding,96%
Cn1c2c(Cl)c(Cl)ccc2c2cc(N)[nH]c(=O)c21,CDK8,"thermal stability, DSF",10 µM,ΔTm,0.7 °C
